Experimental data reported in ChEMBL document CHEMBL3217692, “Synthesis and cytotoxicity evaluation of novel pyrido[3,4-d]pyrimidine derivatives as potential anticancer agents” (2012).

Experiments:
Type in all cases: functional
MCF7 = assay: Cytotoxicity against human MCF7 cells assessed as cell growth at 10 uM after 48 hrs by sulforhodamine B assay relative to control; conditions: MCF7, 48 h, read-out: Activity
Summary of the method: (§1)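 Adherent cells were grown in RPMI 1640 with 5% FBS and 2 mM L-glutamine, seeded at 5000–40 000 cells/well by doubling time, and held 24 h at 37 °C, 5% CO2 before drug. Time-zero plates were TCA-fixed. Compound in DMSO, single dose 10 μM, 48 h. Cells were fixed with cold TCA (final 10%, 60 min, 4 °C) and stained with 0.4% SRB. Bound dye was dissolved in 10 mM Tris base and read at 515 nm. Percent growth was derived from time-zero, control and treated absorbances.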

MDA-MB-468 = assay: Cytotoxicity against human MDA-MB-468 cells assessed as cell growth at 10 uM after 48 hrs by sulforhodamine B assay relative to control; conditions: MDA-MB-468, 48 h, read-out: Activity; summary of the method: as §1
[1] = Cytotoxicity against human UO31 cells assessed as cell growth at 10 uM after 48 hrs by sulforhodamine B assay relative to control; conditions: UO-31, 48 h, read-out: Activity
Summary of the method: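 NCI-60 single-dose screen. Cells were grown in RPMI 1640 with 5% FBS and 2 mM L-glutamine, seeded at 5000–40 000 cells/well according to doubling time, and pre-incubated 24 h at 37 °C, 5% CO2. Time-zero plates were TCA-fixed at dosing. Compound in DMSO was given at 10 μM for 48 h. Cells were then fixed in cold TCA, stained with 0.4% SRB, solubilised in 10 mM Tris base and read at 515 nm. Growth % was calculated from time-zero, control and treated absorbances.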

## COc1nccc2c(-c3ccccc3)nc(N)nc12
MCF7
  growth at 10 µM: 96.5%
MDA-MB-468
  growth at 10 µM: 98.2%
[1]
  growth at 10 µM: 93.8%

## Nc1nc(-c2cccc(F)c2)c2ccnc(O)c2n1
MCF7
  growth at 10 µM: 83.3%
MDA-MB-468
  growth at 10 µM: 107%
[1]
  growth at 10 µM: 117%

## Nc1nc(Nc2ccccc2)c2ccnc(O)c2n1
MCF7
  growth at 10 µM: 80.8%
MDA-MB-468
  growth at 10 µM: 126%
[1]
  growth at 10 µM: 73.7%

## Nc1nc(-c2ccc(Cl)cc2)c2ccnc(O)c2n1
MCF7
  growth at 10 µM: 94.1%
MDA-MB-468
  growth at 10 µM: 108%
[1]
  growth at 10 µM: 96.9%

## COc1nccc2c(Nc3ccccc3)nc(N)nc12
MCF7
  growth at 10 µM: 78.5%
MDA-MB-468
  growth at 10 µM: 56.5%
[1]
  growth at 10 µM: 88.3%

## COc1ccc(Nc2nc(N)nc3c(OC)nccc23)cc1
MCF7
  growth at 10 µM: 73%
MDA-MB-468
  growth at 10 µM: 76.3%
[1]
  growth at 10 µM: 57.7%

## COc1nccc2c(-c3ccc(Cl)cc3)nc(N)nc12
MCF7
  growth at 10 µM: 75.3%
MDA-MB-468
  growth at 10 µM: 90.3%
[1]
  growth at 10 µM: 86.2%

## Nc1nc(Nc2ccc(Cl)cc2)c2ccnc(O)c2n1
MCF7
  growth at 10 µM: 81%
MDA-MB-468
  growth at 10 µM: 135%
[1]
  growth at 10 µM: 54.5%

## Nc1nc(-c2ccccc2)c2ccnc(O)c2n1
MCF7
  growth at 10 µM: 111%
MDA-MB-468
  growth at 10 µM: 101%
[1]
  growth at 10 µM: 91.9%

## COc1nccc2c(Sc3ccccc3)nc(N)nc12
MCF7
  growth at 10 µM: 91.9%
MDA-MB-468
  growth at 10 µM: 112%
[1]
  growth at 10 µM: 75.3%

## COc1ccc(-c2nc(N)nc3c(O)nccc23)cc1
MCF7
  growth at 10 µM: 95.7%
MDA-MB-468
  growth at 10 µM: 110%
[1]
  growth at 10 µM: 94.6%

## COc1ccc(Nc2nc(N)nc3c(O)nccc23)cc1
MCF7
  growth at 10 µM: 79.7%
MDA-MB-468
  growth at 10 µM: 118%
[1]
  growth at 10 µM: 64.6%

## COc1nccc2c(Nc3ccc(Cl)cc3)nc(N)nc12
MCF7
  growth at 10 µM: 62.2%
MDA-MB-468
  growth at 10 µM: 60%
[1]
  growth at 10 µM: 42.9%

## Nc1nc(Sc2ccccc2)c2ccnc(O)c2n1
MCF7
  growth at 10 µM: 91.6%
MDA-MB-468
  growth at 10 µM: 120%
[1]
  growth at 10 µM: 86.8%

## COc1ccc(-c2nc(N)nc3c(OC)nccc23)cc1
MCF7
  growth at 10 µM: 86.3%
MDA-MB-468
  growth at 10 µM: 97.9%
[1]
  growth at 10 µM: 108%
